Experimental findings from ChEMBL document CHEMBL3734652, “Pyrrolo[3,4-c]pyridine-1,3(2H)-diones: A Novel Antimycobacterial Class Targeting Mycobacterial Respiration” (J Med Chem, 2015) are described below.

≈ marks a conversion by molar mass, not a printed value.

Data set [1] has as its system Liver. The data set can be described thus: Drug metabolism in BALB/c mouse liver microsomes assessed as formation of 7-Amino-2-benzyl-4-methyl-1,3-dioxo-2,3-dihydro-1H-pyrrolo-[3,4-c]pyridine-6-carboxylic Acid at 10 uM after 1 hr by LC-MS analysis. The format is ADME. (Microsomes from liver hold many membrane-bound enzymes, among them those of drug oxidation.)
In a further data set the test system is Vero. As to the kind of experiment: Cytotoxicity against African green monkey Vero cells assessed as cell viability by MTT assay. The class given is cell-based. The following applies: Chlorocebus sabaeus. An outline of the steps: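 VERO kidney epithelial cells from African green monkey were exposed to compounds at concentrations up to 100 μM, and IC₅₀ was reported.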
A general note: Tetrazolium assays rely on reduction of a dye to a coloured formazan, in cell work by metabolically active cells.

The test system of data set [2] is Plasma. As to the kind of experiment: Drug metabolism in C57/BL6 mouse plasma assessed as formation of 7-Amino-2-benzyl-4-methyl-1,3-dioxo-2,3-dihydro-1H-pyrrolo-[3,4-c]pyridine-6-carboxamide by LC-MS analysis. The class given is ADME, cell-free.
A short description of data set [3]: Kinetic solubility in FaSSIF at pH 6.5 after 2 hours at 25 degC by shake flask method. The settings on record: read-out: Kinetic_solubility. The class given is physicochemical.
Data set [4] is described as follows: Metabolic stability in human liver microsomes assessed as residual compound at 0.1 uM after 30 mins by LC-MS/MS method in presence or absence of NADPH. The class given is ADME. The following applies: read-out: Stability.
The subject of data set [5] is Liver. The data set can be described thus: Drug metabolism in BALB/c mouse liver microsomes assessed as formation of 7-Amino-2-benzyl-4-methyl-1,3-dioxo-2,3-dihydro-1H-pyrrolo-[3,4-c]pyridine-6-carboxamide at 10 uM after 1 hr by LC-MS analysis. The format is ADME.
Data set [6] deals with Liver. The data set can be described thus: Drug metabolism in BALB/c mouse liver microsomes assessed as formation of 7-Amino-2-benzyl-N-cyano-4-methyl-1,3-dioxo-2,3-dihydro-1Hpyrrolo[3,4-c]pyridine-6-carboxamide at 10 uM after 1 hr by LC-MS analysis. The class given is ADME.
Data set [7] in a line: Metabolic stability in mouse liver microsomes assessed as residual compound at 0.1 uM after 30 mins by LC-MS/MS method in presence or absence of NADPH. The format is ADME. The settings on record: read-out: Stability.
The subject of data set [8] is Plasma. The data set can be described thus: Drug metabolism in C57/BL6 mouse plasma assessed as formation of 7-Amino-2-benzyl-4-methyl-1,3-dioxo-2,3-dihydro-1H-pyrrolo-[3,4-c]pyridine-6-carboxylic Acid by LC-MS analysis. The format is ADME, cell-free.
The test system of data set [9] is Mycobacterium tuberculosis. The data set can be described thus: Antimicrobial activity against Mycobacterium tuberculosis H37RvMA under GAST/Fe medium assessed as growth inhibition after 14 days by alamar blue assay. The following applies: 336 h. The class given is functional. An outline of the steps: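 Broth microdilution in GAST/Fe medium against fully virulent Mtb H37RvMa or its derived strains (cytochrome bd oxidase deletion ΔcydKO; qcrB Ala317Thr point mutant). Plates were incubated 14 days, growth was read by Alamar Blue, and MIC90 was taken as the potency value.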
A general note: The colour change of resazurin is a common sign of viable cells or microbes.

Data set [10] deals with Plasma. As to the kind of experiment: Drug metabolism in C57/BL6 mouse plasma assessed as formation of 7-Amino-2-benzyl-N-cyano-4-methyl-1,3-dioxo-2,3-dihydro-1Hpyrrolo[3,4-c]pyridine-6-carboxamide by LC-MS analysis. The class given is ADME, cell-free.
Data set [11] is described as follows: Metabolic stability in rat liver microsomes assessed as residual compound at 0.1 uM after 30 mins by LC-MS/MS method in presence or absence of NADPH. The class given is ADME. The settings on record: read-out: Stability.

As to `Cc1noc(-c2nc(C)c3c(c2N)C(=O)N(Cc2ccccc2)C3=O)n1`, the Drug metabolism entry in the data set on Liver [1], with Plasma [2], in the data set on Liver [5], with Liver [6], with Plasma [8] and in the data set with Plasma [10] was “metabolite_detected” in each case. The half-maximal inhibitory concentration (IC50) in the data set with Vero was greater than 100 µM. Moreover, the solubility kinetic at 2 h in data set [3] was less than 5 µM. For the same molecule, the remaining at 0.5 h, 0.1 µM came to 57% in data set [4], 98% in data set [7] and 100% in data set [11]. The MIC90 in [9] is 0.625 µM (≈ 0.218 µg/mL).

Broadly, the IC50 is the concentration that inhibits the measured activity by half. In general, MIC90 refers to the lowest concentration that inhibits either 90% of growth or 90% of the strains tested, depending on the study.
